# Measurements: ChEMBL document CHEMBL1157765, “Synthesis of DOTA-conjugated multimeric [Tyr3]octreotide peptides via a combination of Cu(I)-catalyzed "click" cycloaddition and thio acid/sulfonyl azide "sulfo-click" amidation and their in vivo evaluation” (J Med Chem, 2010)
# Experiments:
# [1] = Octanol-water partition coefficient, log D at pH 7.4; format: physicochemical
# Outline: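 ¹¹¹In-labeled conjugate (~148 kBq) in PBS pH 7.4 mixed 1:1 with n-octanol and shaken 2 min. Phases separated by centrifugation (5 min, 250g); triplicate aliquots of each layer γ-counted. log D = log₁₀(octanol counts/aqueous counts), from at least two independent experiments.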
# Pancreas [2] = assay: Biodistribution in pancreas of BALB/c mouse bearing rat AR42J cells at 0.37 MBq, iv after 2 hrs; format: ADME, organism-based, AR-42J; conditions: in vivo
# Outline: (§1)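 AR42J tumor grown in right flank of male BALB/c nude mice (20-25 g, 6-8 weeks) by sc injection of 5 × 10⁶ cells; used after ~2 weeks at 4-6 mm diameter. Groups of five received 0.37 MBq (0.1 μg) ¹¹¹In-DOTA conjugate iv via tail vein (labeled in 0.25 M NH₄OAc pH 5.5, 95 °C, 15 min). Tissues dissected at 2, 6 or 24 h, weighed, γ-counted against 1% injected-activity standards; %ID/g, mean ± SD.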
# [3] = Biodistribution in adrenal gland of BALB/c mouse bearing rat AR42J cells at 0.37 MBq, iv after 2 hrs under cold condition; format: ADME, organism-based, AR-42J; conditions: in vivo
# Outline: (§2)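 Receptor block: groups of three AR42J tumor-bearing male BALB/c nude mice co-injected iv via tail vein with 0.37 MBq (0.1 μg) ¹¹¹In-DOTA conjugate plus 50 μg octreotide. Killed by CO₂/O₂ at 2 h; blood, tumor and tissues dissected, weighed and γ-counted against 1% injected-activity standards; %ID/g reported as mean ± SD.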
# Kidney [4] = assay: Biodistribution in kidney of BALB/c mouse bearing rat AR42J cells at 0.37 MBq, iv after 24 hrs; format: ADME, organism-based, AR-42J; conditions: in vivo; outline: as §1
# Blood [5] = assay: Biodistribution in blood of BALB/c mouse bearing rat AR42J cells at 0.37 MBq, iv after 2 hrs; format: ADME, organism-based, AR-42J; conditions: in vivo; outline: as §1
# Kidney [6] = assay: Biodistribution in kidney of BALB/c mouse bearing rat AR42J cells at 0.37 MBq, iv after 6 hrs; format: ADME, organism-based, AR-42J; conditions: in vivo; outline: as §1
# [7] = Biodistribution in adrenal gland of BALB/c mouse bearing rat AR42J cells at 0.37 MBq, iv after 2 hrs; format: ADME, organism-based, AR-42J; conditions: in vivo; outline: as §1
# Pancreas [8] = assay: Biodistribution in pancreas of BALB/c mouse bearing rat AR42J cells at 0.37 MBq, iv after 6 hrs; format: ADME, organism-based, AR-42J; conditions: in vivo; outline: as §1
# Liver [9] = assay: Biodistribution in liver of BALB/c mouse bearing rat AR42J cells at 0.37 MBq, iv after 2 hrs; format: ADME, organism-based, AR-42J; conditions: in vivo; outline: as §1
# Pancreas [10] = assay: Biodistribution in pancreas of BALB/c mouse bearing rat AR42J cells at 0.37 MBq, iv after 24 hrs; format: ADME, organism-based, AR-42J; conditions: in vivo; outline: as §1
# Stomach [11] = assay: Biodistribution in stomach of BALB/c mouse bearing rat AR42J cells at 0.37 MBq, iv after 24 hrs; format: ADME, organism-based, AR-42J; conditions: in vivo; outline: as §1
# [12] = Biodistribution in tumor of BALB/c mouse bearing rat AR42J cells at 0.37 MBq, iv after 2 hrs; format: ADME, organism-based, Neoplasm, AR-42J; conditions: in vivo; outline: as §1
# Kidney [13] = assay: Biodistribution in kidney of BALB/c mouse bearing rat AR42J cells at 0.37 MBq, iv after 2 hrs under cold condition; format: ADME, organism-based, AR-42J; conditions: in vivo; outline: as §2
# Kidney [14] = assay: Biodistribution in kidney of BALB/c mouse bearing rat AR42J cells at 0.37 MBq, iv after 2 hrs; format: ADME, organism-based, AR-42J; conditions: in vivo; outline: as §1
# Liver [15] = assay: Biodistribution in liver of BALB/c mouse bearing rat AR42J cells at 0.37 MBq, iv after 2 hrs under cold condition; format: ADME, organism-based, AR-42J; conditions: in vivo; outline: as §2
# Blood [16] = assay: Biodistribution in blood of BALB/c mouse bearing rat AR42J cells at 0.37 MBq, iv after 2 hrs under cold condition; format: ADME, organism-based, AR-42J; conditions: in vivo; outline: as §2
# Blood [17] = assay: Biodistribution in blood of BALB/c mouse bearing rat AR42J cells at 0.37 MBq, iv after 6 hrs; format: ADME, organism-based, AR-42J; conditions: in vivo; outline: as §1
# Stomach [18] = assay: Biodistribution in stomach of BALB/c mouse bearing rat AR42J cells at 0.37 MBq, iv after 2 hrs; format: ADME, organism-based, AR-42J; conditions: in vivo; outline: as §1
# Pancreas [19] = assay: Biodistribution in pancreas of BALB/c mouse bearing rat AR42J cells at 0.37 MBq, iv after 2 hrs under cold condition; format: ADME, organism-based, AR-42J; conditions: in vivo; outline: as §2
# Liver [20] = assay: Biodistribution in liver of BALB/c mouse bearing rat AR42J cells at 0.37 MBq, iv after 24 hrs; format: ADME, organism-based, AR-42J; conditions: in vivo; outline: as §1
# [21] = molecular target: Somatostatin receptor type 2 (Rattus norvegicus, UniProt P30680); assay: Displacement of [111In]DOTA0,Tyr3]octreotide from SSTR2 receptor in rat AR42J cells; format: cell-based, AR-42J
# Sequence of Somatostatin receptor type 2 (P30680 whole entry): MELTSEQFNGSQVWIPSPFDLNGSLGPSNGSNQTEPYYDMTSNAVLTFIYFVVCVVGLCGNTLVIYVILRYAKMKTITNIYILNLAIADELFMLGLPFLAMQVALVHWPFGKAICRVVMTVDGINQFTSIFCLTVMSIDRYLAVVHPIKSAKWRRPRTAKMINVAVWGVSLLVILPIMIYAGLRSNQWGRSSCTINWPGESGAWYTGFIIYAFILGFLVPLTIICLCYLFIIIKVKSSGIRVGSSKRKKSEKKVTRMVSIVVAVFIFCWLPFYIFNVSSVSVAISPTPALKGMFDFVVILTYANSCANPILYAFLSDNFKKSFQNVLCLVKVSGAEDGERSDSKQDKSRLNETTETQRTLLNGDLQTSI
# Outline: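 AR42J cells (DMEM, 10% FCS, 37 °C, 5% CO₂) seeded 8 × 10⁵/well and grown to confluence, washed with DMEM + 0.1% BSA. Incubated 3 h at 37 °C with [¹¹¹In-DOTA⁰,Tyr³]octreotide tracer (40 000 dpm) and unlabeled peptide at 0.1-300 nM. Washed twice; cell-bound activity γ-counted. IC₅₀ from fitted sigmoidal displacement curves with 95% CI.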
# [22] = Biodistribution in adrenal gland of BALB/c mouse bearing rat AR42J cells at 0.37 MBq, iv after 6 hrs; format: ADME, organism-based, AR-42J; conditions: in vivo; outline: as §1
# Stomach [23] = assay: Biodistribution in stomach of BALB/c mouse bearing rat AR42J cells at 0.37 MBq, iv after 2 hrs under cold condition; format: ADME, organism-based, AR-42J; conditions: in vivo; outline: as §2
# Liver [24] = assay: Biodistribution in liver of BALB/c mouse bearing rat AR42J cells at 0.37 MBq, iv after 6 hrs; format: ADME, organism-based, AR-42J; conditions: in vivo; outline: as §1
# Blood [25] = assay: Biodistribution in blood of BALB/c mouse bearing rat AR42J cells at 0.37 MBq, iv after 24 hrs; format: ADME, organism-based, AR-42J; conditions: in vivo; outline: as §1
# Stomach [26] = assay: Biodistribution in stomach of BALB/c mouse bearing rat AR42J cells at 0.37 MBq, iv after 6 hrs; format: ADME, organism-based, AR-42J; conditions: in vivo; outline: as §1
# [27] = Biodistribution in adrenal gland of BALB/c mouse bearing rat AR42J cells at 0.37 MBq, iv after 24 hrs; format: ADME, organism-based, AR-42J; conditions: in vivo; outline: as §1
# [28] = Biodistribution in tumor of BALB/c mouse bearing rat AR42J cells at 0.37 MBq, iv after 24 hrs; format: ADME, organism-based, Neoplasm, AR-42J; conditions: in vivo; outline: as §1
# [29] = Biodistribution in tumor of BALB/c mouse bearing rat AR42J cells at 0.37 MBq, iv after 6 hrs; format: ADME, organism-based, Neoplasm, AR-42J; conditions: in vivo; outline: as §1
# [30] = Biodistribution in tumor of BALB/c mouse bearing rat AR42J cells at 0.37 MBq, iv after 2 hrs under cold condition; format: ADME, organism-based, Neoplasm, AR-42J; conditions: in vivo; outline: as §2
smiles,measurement,setting,value
C[C@@H](O)[C@@H]1NC(=O)[C@H](CCCCN)NC(=O)[C@@H](Cc2c[nH]c3ccccc23)NC(=O)[C@H](Cc2ccc(O)cc2)NC(=O)[C@@H](NC(=O)[C@@H](Cc2ccccc2)NC(=O)CCCCCn2cc(CO)nn2)CSSC[C@@H](C(=O)N[C@H](CO)[C@@H](C)O)NC1=O,logD,[1],-3.59
C[C@@H](O)[C@@H]1NC(=O)[C@H](CCCCN)NC(=O)[C@@H](Cc2c[nH]c3ccccc23)NC(=O)[C@H](Cc2ccc(O)cc2)NC(=O)[C@@H](NC(=O)[C@@H](Cc2ccccc2)NC(=O)CCCCCn2cc(COc3cc(OCc4cn(CCCCCC(=O)N[C@H](Cc5ccccc5)C(=O)N[C@H]5CSSC[C@@H](C(=O)N[C@H](CO)[C@@H](C)O)NC(=O)[C@H]([C@@H](C)O)NC(=O)[C@H](CCCCN)NC(=O)[C@@H](Cc6c[nH]c7ccccc67)NC(=O)[C@H](Cc6ccc(O)cc6)NC5=O)nn4)cc(C(=O)NS(=O)(=O)CCNC(=O)CN4CCN(CC(=O)O)CCN(CC(=O)O)CCN(CC(=O)O)CC4)c3)nn2)CSSC[C@@H](C(=O)N[C@H](CO)[C@@H](C)O)NC1=O,Drug uptake,Pancreas [2],2.96 % ID/g
same,Drug uptake,[3],1.56 % ID/g
same,Drug uptake,Kidney [4],11.74 % ID/g
same,Drug uptake,Blood [5],1.52 % ID/g
same,Drug uptake,Kidney [6],65.61 % ID/g
same,Drug uptake,[7],2.69 % ID/g
same,Drug uptake,Pancreas [8],1.69 % ID/g
same,Drug uptake,Liver [9],18.67 % ID/g
same,Drug uptake,Pancreas [10],0.36 % ID/g
same,Drug uptake,Stomach [11],2.97 % ID/g
same,Drug uptake,[12],25.31 % ID/g
same,Drug uptake,Kidney [13],57.78 % ID/g
same,Drug uptake,Kidney [14],92.2 % ID/g
same,logD,[1],-1.79
same,Drug uptake,Liver [15],22.67 % ID/g
same,Drug uptake,Blood [16],2.31 % ID/g
same,Drug uptake,Blood [17],0.86 % ID/g
same,Drug uptake,Stomach [18],10.21 % ID/g
same,Drug uptake,Pancreas [19],1.18 % ID/g
same,Drug uptake,Liver [20],5.54 % ID/g
same,IC50,[21],2.45 nM
same,Drug uptake,[22],2.49 % ID/g
same,Drug uptake,Stomach [23],3.46 % ID/g
same,Drug uptake,Liver [24],14.92 % ID/g
same,Drug uptake,Blood [25],0.17 % ID/g
same,Drug uptake,Stomach [26],7.78 % ID/g
same,Drug uptake,[27],1.27 % ID/g
same,Drug uptake,[28],12.14 % ID/g
same,Drug uptake,[29],30.91 % ID/g
same,Drug uptake,[30],5.55 % ID/g
